These results are taken from ChEMBL document CHEMBL1141657, “Synthesis, structure elucidation and identification of antitumoural properties of novel fused 1,2,4-triazine aryl derivatives” (Eur J Med Chem, 2008).

The subject of series [1] is Jurkat. The series is described as follows: Cytotoxicity against human Jurkat cells assessed as cell viability at 50 uM after 24 hrs by MTT assay relative to control. Format: functional. The note with it: read-out: Activity. The procedure, abridged: (§1)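 Jurkat T-cell leukaemia line grown in RPMI 1640 with 10% FBS, 2 mM L-glutamine and gentamycin at 37 °C, 5% CO2, kept in log phase. Compounds were dissolved in DMSO and applied for 24 h. Cells were washed in HEPES-buffered medium (pH 7.4) and given MTT at 0.5 mg/mL for 45 min at 37 °C. Formazan was dissolved in DMSO and read at 570 nm. Viability is % of control, from three independent measurements.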
On the technique in general: Tetrazolium assays rely on reduction of a dye to a coloured formazan, in cell work by metabolically active cells.

Series [2] is described as follows: Cytotoxicity against HSF cells assessed as cell viability at 100 uM after 24 hrs by MTT assay relative to control. Format: cell-based. The note with it: human, read-out: Activity. The gist of the method:
(§2)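 Normal human skin fibroblasts (HSF, primary line) were exposed to DMSO-dissolved compound for 24 h. Viability was read by MTT tetrazolium reduction and expressed against untreated control set at 100%.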

The subject of series [3] is SiHa. The experiment in a line: Growth inhibition of human SiHa cells assessed as BrdU incorporation after 72 hrs by spectrophotometry. Format: functional, cell-based. The procedure, abridged: (§3)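 Cancer cells were seeded at 10⁴ cells/mL, preincubated, then exposed for 72 h to DMSO-dissolved compound. Growth was read by BrdU labelling with ELISA spectrophotometry. IC50 was taken from 72 h dose–survival curves. Triplicates.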
A general note: Uptake of a labelled nucleoside into DNA is a usual measure of proliferation.

The subject of a further series is LS180. The series is described as follows: Induction of DNA damage in human LS180 cells at 32.6 uM by pulsed field gel electrophoresis. Format: functional, cell-based. The procedure, abridged:
(§4)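 After treatment at 32.6, cells were washed twice with PBS. DNA was isolated with lysing buffer plus proteinase K, then purified. Cells were prepared as agarose plugs and run by pulsed field electrophoresis on a 1% agarose gel containing propidium iodide, at 120 V for 1.5 h at room temperature. Experiments were repeated three times.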

Series [4] concerns SiHa. The series is described as follows: Growth inhibition of human SiHa cells assessed as BrdU incorporation at 163.0 uM after 72 hrs by spectrophotometry. In kind it is functional. As to conditions: read-out: GI. The procedure, abridged: (§5)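 Cells were seeded at 10⁴ cells/mL and preincubated. Compounds were dissolved in DMSO and added at two fixed concentrations, then incubated for 72 h. End-point was BrdU labelling with ELISA detection, read spectrophotometrically. Result is % growth inhibition versus untreated controls. Triplicates.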

A short description of series [5]: Growth inhibition of african green monkey Vero cells assessed as BrdU incorporation at 32.6 uM after 72 hrs by spectrophotometry. The note with it: chlorocebus sabaeus, read-out: GI. Format: cell-based. The gist of the method:
as §5

For series [6], the system named is T47D. The series is described as follows: Induction of apoptosis in human T47D cells after 72 hrs by annexin V-propidium iodide based assay. Format: functional. The gist of the method:
(§6)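 Cells were exposed for 72 h, then stained with an annexin V-FITC/propidium iodide detection kit. Apoptotic cells were counted by confocal microscopy using a 460–490 nm filter: yellow nuclei were early apoptosis, red were late, and unstained cells were living. 1000 cells were analysed per measurement, three independent measurements in all. Results are mean ± SD.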

Series [7] is described as follows: Induction of apoptosis in HSF cells after 72 hrs by annexin V-propidium iodide based assay. Format: cell-based. The note with it: human. The procedure, abridged:
as §6

Series [8] is described as follows: Growth inhibition of human LS180 cells assessed as BrdU incorporation after 72 hrs by spectrophotometry. In kind it is functional, cell-based. As to conditions: LS180, 72 h. The gist of the method: as §3
The test system of series [9] is Jurkat. The experiment in a line: Cytotoxicity against human Jurkat cells assessed as decrease in cell viability after 24 hrs by MTT assay. In kind it is functional, cell-based. The procedure, abridged: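 Jurkat cells grown in RPMI 1640/10% FBS at 37 °C, 5% CO2, with 24 h exposure to DMSO-dissolved compound. Read-out was MTT reduction: 0.5 mg/mL in HEPES-buffered medium for 45 min, formazan in DMSO, absorbance at 570 nm. IC50 was taken from 24 h dose–survival curves.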

Series [10] is described as follows: Cytotoxicity against HSF cells assessed as cell viability at 1 uM after 24 hrs by MTT assay relative to control. In kind it is cell-based. The note with it: human, read-out: Activity. The procedure, abridged: as §2
For series [11], the system named is T47D. The series is described as follows: Growth inhibition of human T47D cells assessed as BrdU incorporation at 163.0 uM after 72 hrs by spectrophotometry. As to conditions: read-out: GI. In kind it is functional. The procedure, abridged:
(§7)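 Each cell line was seeded at 10⁴ cells per mL and preincubated. Test agents were dissolved in DMSO, added at two examined concentrations (10 and 50 per mL by mass), and incubated for 72 h. The end-point was BrdU labeling and detection kit III read on an ELISA reader. Percent growth inhibition was calculated against untreated controls, in triplicate.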

Series [12] deals with SiHa. The series is described as follows: Induction of DNA damage in human SiHa cells at 32.6 uM by pulsed field gel electrophoresis. In kind it is functional, cell-based. The gist of the method: as §4
Series [13] deals with Jurkat. The series is described as follows: Cytotoxicity against human Jurkat cells assessed as cell viability at 1 uM after 24 hrs by MTT assay relative to control. Format: functional. The note with it: read-out: Activity. The procedure, abridged: as §1
The nature of series [14]: Growth inhibition of HSF cells assessed as BrdU incorporation at 32.6 uM after 72 hrs by spectrophotometry. In kind it is cell-based. The note with it: human, read-out: GI. The gist of the method: as §5
A short description of series [15]: Growth inhibition of human LS180 cells assessed as BrdU incorporation at 32.6 uM after 72 hrs by spectrophotometry. As to conditions: LS180, 72 h, read-out: GI. Format: functional. The procedure, abridged:
as §5

Series [16] deals with Jurkat. The experiment in a line: Cytotoxicity against human Jurkat cells assessed as cell viability at 100 uM after 24 hrs by MTT assay relative to control. The note with it: read-out: Activity. In kind it is functional. The gist of the method: as §1
Series [17] can be described thus: Growth inhibition of african green monkey Vero cells assessed as BrdU incorporation at 163.0 uM after 72 hrs by spectrophotometry. Format: cell-based. The note with it: chlorocebus sabaeus, read-out: GI. The procedure, abridged: as §5
In series [18] the test system is T47D. The series is described as follows: Induction of DNA damage in human T47D cells at 32.6 uM by pulsed field gel electrophoresis. Format: functional, cell-based. The gist of the method: as §4
For series [19], the system named is T47D. The series is described as follows: Growth inhibition of human T47D cells assessed as BrdU incorporation after 72 hrs by spectrophotometry. In kind it is functional, cell-based. The procedure, abridged: as §3
The test system of series [20] is SiHa. The series is described as follows: Growth inhibition of human SiHa cells assessed as BrdU incorporation at 32.6 uM after 72 hrs by spectrophotometry. In kind it is functional. As to conditions: read-out: GI. The gist of the method:
as §5

A short description of series [21]: Growth inhibition of human LS180 cells assessed as BrdU incorporation at 163.0 uM after 72 hrs by spectrophotometry. Format: functional. As to conditions: LS180, 72 h, read-out: GI. The gist of the method:
as §5

For series [22], the system named is T47D. The series is described as follows: Growth inhibition of human T47D cells assessed as BrdU incorporation at 32.6 uM after 72 hrs by spectrophotometry. In kind it is functional. As to conditions: read-out: GI. The gist of the method:
as §7

The nature of series [23]: Growth inhibition of HSF cells assessed as BrdU incorporation at 163.0 uM after 72 hrs by spectrophotometry. Format: cell-based. The note with it: human, read-out: GI. The procedure, abridged: as §5
The nature of series [24]: Cytotoxicity against HSF cells assessed as cell viability at 50 uM after 24 hrs by MTT assay relative to control. As to conditions: human, read-out: Activity. In kind it is cell-based. The gist of the method: as §2
Series [25] can be described thus: Growth inhibition of human LS180 cells assessed as BrdU incorporation at 165.4 uM after 72 hrs by spectrophotometry. The note with it: LS180, 72 h, read-out: GI. In kind it is functional. The procedure, abridged: as §5
Series [26] can be described thus: Growth inhibition of human LS180 cells assessed as BrdU incorporation at 33.1 uM after 72 hrs by spectrophotometry. In kind it is functional. As to conditions: LS180, 72 h, read-out: GI. The procedure, abridged: as §5
A short description of series [27]: Growth inhibition of HSF cells assessed as BrdU incorporation at 165.4 uM after 72 hrs by spectrophotometry. In kind it is cell-based. As to conditions: human, read-out: GI. The gist of the method: as §5
Series [28] has as its system SiHa. The experiment in a line: Growth inhibition of human SiHa cells assessed as BrdU incorporation at 33.1 uM after 72 hrs by spectrophotometry. In kind it is functional. The note with it: read-out: GI. The procedure, abridged: as §5
A short description of series [29]: Growth inhibition of HSF cells assessed as BrdU incorporation at 33.1 uM after 72 hrs by spectrophotometry. Format: cell-based. As to conditions: human, read-out: GI. The gist of the method: as §5
Another series relates to Vero. The experiment in a line: Growth inhibition of african green monkey Vero cells assessed as BrdU incorporation at 33.1 uM after 72 hrs by spectrophotometry. In kind it is cell-based. The note with it: chlorocebus sabaeus. The procedure, abridged:
as §5

Series [30] deals with T47D. The series is described as follows: Growth inhibition of human T47D cells assessed as BrdU incorporation at 165.4 uM after 72 hrs by spectrophotometry. In kind it is functional. As to conditions: read-out: GI. The procedure, abridged: as §7
Series [31] has as its system SiHa. The experiment in a line: Growth inhibition of human SiHa cells assessed as BrdU incorporation at 165.4 uM after 72 hrs by spectrophotometry. Format: functional. As to conditions: read-out: GI. The gist of the method: as §5
Series [32] deals with T47D. The experiment in a line: Growth inhibition of human T47D cells assessed as BrdU incorporation at 33.1 uM after 72 hrs by spectrophotometry. The note with it: read-out: GI. In kind it is functional. The procedure, abridged:
as §7

Series [33] in a line: Growth inhibition of african green monkey Vero cells assessed as BrdU incorporation at 165.4 uM after 72 hrs by spectrophotometry. In kind it is cell-based. As to conditions: chlorocebus sabaeus, read-out: GI. The procedure, abridged: as §5

SMILES strings stand for the structures. The source made the active and inactive calls. The calls are words filed in the database; no cut-off is given here.

A word on the IC50: it is the concentration at which inhibition is half-maximal. On to `NNC(=O)c1nnc2n(c1=O)CCN2c1cccc(Cl)c1`, for which, in the series on Jurkat [1], the viability at 50 µM was 116%. The viability at 24 h, 100 µM in series [2] worked out at 105%. Moreover, the IC50 in the series with SiHa [3] is 75.4 µM; in series [8], over 100 µM; in the series on Jurkat [9] it was over 100 µM; in the series on T47D [19], over 100 µM. Also, the outcome in the series on LS180, in the series on SiHa [12] and in the series on T47D [18] was Active. The inhibition of growth at 163 µM came out at 63% with SiHa [4], 40% with T47D [11] and 54% in series [21]. The figures for the inhibition at 72 h, 32.6 µM in series [5] and in [14] were 20% and 0%, respectively. Also, the Activity in the series with T47D [6] is on record as 8.5%; in series [7], 1%. The viability at 24 h, 1 µM in series [10] was 108%. Moreover, the viability at 1 µM in the series with Jurkat [13] amounted to 100%. The inhibition of growth at 32.6 µM in series [15] was 42%; with SiHa [20], 45%; in the series with T47D [22], 26%. In addition, the viability at 100 µM in the series with Jurkat [16] was 115%. Besides, the values for the inhibition at 72 h, 163 µM in series [17] and in [23] were 29% and 0%, respectively. For the same compound, the viability at 24 h, 50 µM in series [24] was 113%.
With `COc1ccc(N2CCn3c2nnc(C(=O)NN)c3=O)cc1`, the viability at 50 µM with Jurkat [1] worked out at 97%. The viability at 24 h, 100 µM in [2] was 100%. Also, the inhibition of growth at 165.4 µM in series [25] stood at 1%; in the series with T47D [30] it was 0%; in the series with SiHa [31] it was 18%. Besides, the inhibition of growth at 33.1 µM in series [26] amounted to 1%; in the series on SiHa [28], 19%; in the series on T47D [32], 1%. The viability at 24 h, 1 µM in series [10] worked out at 98%. The inhibition at 72 h, 165.4 µM in series [27] and in series [33] was 0% throughout. The viability at 1 µM in the series on Jurkat [13] worked out at 97%. Moreover, the inhibition at 72 h, 33.1 µM in [29] turned out to be 0%. The viability at 100 µM in the series on Jurkat [16] turned out to be 100%. Also, the “growth inhibition (GI)” value in the series with Vero was determined as 0%. Further, the viability at 24 h, 50 µM in series [24] was found to be 102%.
